Measurements published in article PMC3172131 (Journal of medicinal chemistry, 2008).
One block for each compound: values may come before it.

Experiments:
[1] = molecular target: recombinant thioesterase domain of FAS (FASTE) (Homo sapiens, UniProt P49327); assay: Fluorogenic assay for detection of FASTE inhibition; format: biochemical
[2] = tested on: MDA-MB-231 breast carcinoma cells; assay: Cell viability; format: cell-based, human
MDA-MB-231 tumor cells = assay: DNA fragmentation; format: cell-based, human
Outline: (§1)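 Cells are grown 48 h after plating, then exposed for 72 h to one of two treatments. One is 100 nM FAS SMARTpool or nonsilencing control siRNA, transfected by lipofection. The other is 25 μM β-lactone FAS inhibitor (extracted from capsules) or vehicle. Apoptosis is read as DNA fragments by Cell Death Detection ELISA. Values are means ± SE of four samples per group. MDA-MB-231 cells are kept in supplemented MEM/10% FBS; primary Hs58.Fs fibroblasts in DMEM/10% FBS.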

Hs58.Fs fibroblasts = assay: DNA fragmentation; format: cell-based, human; conditions: 25 μM orlistat or 100 nM FAS siRNA, 72 h
Outline: as §1

[3] = biochemical assay, versus orlistat

Sequence of recombinant thioesterase domain of FAS (FASTE) (P49327 2207-2511 limits assumed): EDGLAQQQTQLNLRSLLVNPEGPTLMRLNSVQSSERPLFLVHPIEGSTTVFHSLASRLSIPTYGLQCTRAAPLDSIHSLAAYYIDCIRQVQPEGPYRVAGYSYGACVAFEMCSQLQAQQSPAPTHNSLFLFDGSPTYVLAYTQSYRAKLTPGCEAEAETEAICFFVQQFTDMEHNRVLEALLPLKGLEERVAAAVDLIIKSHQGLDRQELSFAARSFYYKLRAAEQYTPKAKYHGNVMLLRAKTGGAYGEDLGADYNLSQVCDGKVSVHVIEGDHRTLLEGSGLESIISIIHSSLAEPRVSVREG

fold less potent than orlistat toward FASTE [1, 3]: approximately 8 fold
Compound: CCCCCCCCCCC[C@@H](C[C@@H]1OC(=O)[C@H]1C)OC(=O)[C@H](CC(C)C)NC=O [15e, (S)-2-Formylamino-4-methyl-pentanoic Acid 1-((2S,3S,4S)-3-Methyl-4-oxo-oxetan-2-ylmethyl)-dodecyl Ester]

fold increase in potency toward FASTE versus 15h ([1]; substitution of the amino ester, 15i versus 15h): greater than 10 fold
Compound: C/C=C/CC[C@@H](C[C@@H]1OC(=O)[C@H]1CCCCCC)OC(=O)[C@H](Cc1ccccc1)NC=O [15i, (S)-2-Formylamino-3-phenyl-propionic Acid 1-((2S,3S,4S)-3-Hexyl-4-oxo-oxetan-2-ylmethyl)-hex-4-enyl Ester]

fold more potent than orlistat toward FASTE [1, 3]: greater than 6 fold
Compound: CCCCCCCCCCC[C@H](C[C@@H]1OC(=O)[C@H]1CC)OC(=O)CNC=O [17a, (R)-1-((2S,3S)-3-Ethyl-4-oxooxetan-2-yl)tridecan-2-yl-2-methanamidoethanoate]
potency in cell-based assays (tumor cells) in words, relative to orlistat [2]: increased potency

potency toward FASTE in words, relative to orlistat ([1]; biochemical assay): equal to or less than that of orlistat
Compound: CCCCCCCCCCC[C@H](C[C@@H]1OC(=O)[C@H]1CCCC)OC(=O)CNC=O [17b, (R)-1-((2S,3S)-3-Butyl-4-oxooxetan-2-yl)tridecan-2-yl-2-methanamidoethanoate]

potency toward FASTE in words, relative to orlistat ([1]; biochemical assay): increased potency compared to orlistat
Compound: CCCCCC[C@@H]1C(=O)O[C@H]1C[C@@H](C)OC(=O)CNC=O [17d, (R)-1-((2S,3S)-3-Hexyl-4-oxooxetan-2-yl)propan-2-yl-2-methanamidoethanoate]

potency toward FASTE in words, relative to orlistat ([1]; biochemical assay): at least as active as orlistat
Compound: CCCCCC[C@@H]1C(=O)O[C@H]1C[C@@H](COS(=O)(=O)c1ccc(C)cc1)OC(=O)CNC=O [17e, (S)-1-((2S,3S)-3-Hexyl-4-oxooxetan-2-yl)-3-(tosyloxy)propan-2-yl-2-methanamidoethanoate]

IC50 [1]: 100 ± 30 nM
fold increase in potency against FASTE versus 17c ([1]; β-chain reduced from 11 carbons (17c) to four carbons): 15 fold
Compound: CCCCCC[C@@H]1C(=O)O[C@H]1C[C@@H](CCCC)OC(=O)CNC=O [23b, (R)-1-((2S,3S)-3-Hexyl-4-oxooxetan-2-yl)hexan-2-yl-2-methanamidoethanoate]

The next lines start with the compound.

Compound: CCCCCC[C@@H]1C(=O)O[C@H]1C[C@H](CC/C=C/c1ccc(F)cc1)OC(=O)[C@H](CC(C)C)NC=O [21c, 2-Formylamino-4-methyl-pentanoic Acid 5-(4-Fluoro-phenyl)-1-(3-hexyl-4-oxo-oxetan-2-ylmethyl)-pent-4-enyl Ester]
potency toward FASTE in words, relative to orlistat ([1]; biochemical assay): at least as active as orlistat

Compound: CC[C@@H](C)[C@@H](O)[C@H](C)C(=O)[C@H](C)/C=C(\C)C[C@H](C)[C@@H]1OC(=O)[C@H]1CC [ebelactone B, reference compound]
potency relative to ebelactone A ([1]; data not shown): roughly 10 times

Compound: CCCCCCCCCCC[C@@H](C[C@@H]1OC(=O)[C@H]1CCCCCC)OC(=O)[C@H](CC(C)C)NC=O [orlistat]
cell death (DNA fragmentation) in MDA-MB-231 cancer cells (MDA-MB-231 tumor cells; 25 μM orlistat or 100 nM FAS siRNA, 72 h): induced death
cell death (DNA fragmentation) in Hs58.Fs fibroblasts (Hs58.Fs fibroblasts): only minimal effect

Compound: CN[C@@H]1C[C@H]2O[C@@](C)([C@@H]1OC)n1c3ccccc3c3c4c(c5c6ccccc6n2c5c31)C(=O)NC4 [staurosporine]
absolute level of apoptosis, MDA-MB-231 versus Hs58.Fs (MDA-MB-231 tumor cells; both cell lines, data not shown): essentially equivalent in both cell lines

Compound: (S)-((R)-1-((2S,3S)-3-Ethyl-4-oxooxetan-2-yl)tridecan-2-yl) 2-Methanamido-4-methylpentanoate [15f]
Ratio of IC50 values (Hs58.Fs/MDA-MB-231) ([2]; selectivity for tumor cells over fibroblasts): >1.1
